Measured values: ChEMBL document CHEMBL3588792, “Selective Acetamidine-Based Nitric Oxide Synthase Inhibitors: Synthesis, Docking, and Biological Studies” (ACS Med Chem Lett, 2015)
Activity calls are given as the source filed them. No cut-off for these calls is given here.

Key:
Rattus norvegicus [1] = species on record: Rattus norvegicus; assay: Induction of NA-induced LPS-treated Sprague-Dawley rat mesenteric vascular artery vasoconstriction effect measured at 1 uM/30 mins preincubation relative to basal level; type: functional, organism-based
Method in brief: (§1)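 Mesenteric arteries came from SD rats injected with LPS. NA dose-response curves (10 nM–10 μM) were recorded before and after 30 min preincubation with inhibitor. Read-outs were peak perfusion pressure (mmHg) and duration as AUC (mmHg × sec). Data are mean ± SEM of duplicates from four independent experiments.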

[2] = biological target: T1, Nitric oxide synthase, inducible (Mus musculus, UniProt P29477); assay: Inhibition of mouse recombinant iNOS using [3H]L-arginine substrate assessed as formation of [3H]L-citruline by liquid scintillation counting analysis
T1 sequence (P29477 whole entry): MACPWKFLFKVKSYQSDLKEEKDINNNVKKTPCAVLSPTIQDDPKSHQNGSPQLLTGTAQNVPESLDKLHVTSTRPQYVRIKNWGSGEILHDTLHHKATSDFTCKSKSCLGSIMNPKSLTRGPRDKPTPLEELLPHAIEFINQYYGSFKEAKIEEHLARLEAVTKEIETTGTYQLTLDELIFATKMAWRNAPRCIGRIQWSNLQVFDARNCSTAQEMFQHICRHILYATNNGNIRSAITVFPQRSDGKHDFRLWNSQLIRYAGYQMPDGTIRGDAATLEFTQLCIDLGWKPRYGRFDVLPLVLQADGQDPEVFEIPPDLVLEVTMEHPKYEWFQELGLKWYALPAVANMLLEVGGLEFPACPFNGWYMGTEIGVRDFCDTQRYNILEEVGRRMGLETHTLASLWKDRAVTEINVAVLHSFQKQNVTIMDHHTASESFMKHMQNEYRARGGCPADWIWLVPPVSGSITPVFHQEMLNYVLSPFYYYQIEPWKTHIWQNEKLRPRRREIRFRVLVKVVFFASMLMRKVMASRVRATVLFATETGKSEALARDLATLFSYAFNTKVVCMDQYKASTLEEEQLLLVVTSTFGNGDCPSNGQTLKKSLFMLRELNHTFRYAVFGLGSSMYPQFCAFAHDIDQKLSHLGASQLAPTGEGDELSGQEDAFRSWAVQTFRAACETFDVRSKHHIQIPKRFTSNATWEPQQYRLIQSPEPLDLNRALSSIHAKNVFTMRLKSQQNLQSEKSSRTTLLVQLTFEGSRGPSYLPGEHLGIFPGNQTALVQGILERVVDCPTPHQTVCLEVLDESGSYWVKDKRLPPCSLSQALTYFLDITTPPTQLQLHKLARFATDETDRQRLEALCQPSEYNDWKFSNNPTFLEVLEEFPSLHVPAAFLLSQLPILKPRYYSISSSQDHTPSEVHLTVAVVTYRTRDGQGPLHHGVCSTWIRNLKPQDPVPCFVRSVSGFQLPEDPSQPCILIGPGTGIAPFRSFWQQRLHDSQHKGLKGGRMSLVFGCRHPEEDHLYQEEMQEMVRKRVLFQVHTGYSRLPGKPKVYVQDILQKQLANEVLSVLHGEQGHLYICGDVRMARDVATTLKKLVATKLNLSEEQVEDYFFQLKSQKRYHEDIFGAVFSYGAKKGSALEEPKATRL
Method in brief: (§2)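 Recombinant enzyme inhibition was read as [3H]L-citrulline formed from [3H]L-arginine. Each inhibitor was tested at seven concentrations in triplicate, with IC50 given as mean ± SD. Selectivity is the eNOS IC50 divided by the iNOS IC50.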

Rattus norvegicus [3] = species on record: Rattus norvegicus; assay: Reduction of Ach-mediated NO-dependent precontracted Sprague-Dawley rat mesenteric vascular artery vasorelaxation measured at 1 uM/30 mins preincubation; type: functional, organism-based
Method in brief: (§3)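 Mesenteric arteries were isolated from SD rats and precontracted to ~80% of maximal constriction with 10 μM NA. The inhibitor was preincubated for 30 min, then ACh dose-response curves were run (0.01–3 μM/30 s) against control, followed by L-NAME (100 μM). Data are mean ± SEM of duplicates from four independent experiments, analysed by two-way repeated-measures ANOVA.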

Nitric oxide synthase 3 = biological target: T2, Nitric oxide synthase 3 (Bos taurus, UniProt P29473); assay: Inhibition of bovine recombinant eNOS using [3H]L-arginine substrate assessed as formation of [3H]L-citruline by liquid scintillation counting analysis; method in brief: as §2
T2 sequence (P29473 whole entry): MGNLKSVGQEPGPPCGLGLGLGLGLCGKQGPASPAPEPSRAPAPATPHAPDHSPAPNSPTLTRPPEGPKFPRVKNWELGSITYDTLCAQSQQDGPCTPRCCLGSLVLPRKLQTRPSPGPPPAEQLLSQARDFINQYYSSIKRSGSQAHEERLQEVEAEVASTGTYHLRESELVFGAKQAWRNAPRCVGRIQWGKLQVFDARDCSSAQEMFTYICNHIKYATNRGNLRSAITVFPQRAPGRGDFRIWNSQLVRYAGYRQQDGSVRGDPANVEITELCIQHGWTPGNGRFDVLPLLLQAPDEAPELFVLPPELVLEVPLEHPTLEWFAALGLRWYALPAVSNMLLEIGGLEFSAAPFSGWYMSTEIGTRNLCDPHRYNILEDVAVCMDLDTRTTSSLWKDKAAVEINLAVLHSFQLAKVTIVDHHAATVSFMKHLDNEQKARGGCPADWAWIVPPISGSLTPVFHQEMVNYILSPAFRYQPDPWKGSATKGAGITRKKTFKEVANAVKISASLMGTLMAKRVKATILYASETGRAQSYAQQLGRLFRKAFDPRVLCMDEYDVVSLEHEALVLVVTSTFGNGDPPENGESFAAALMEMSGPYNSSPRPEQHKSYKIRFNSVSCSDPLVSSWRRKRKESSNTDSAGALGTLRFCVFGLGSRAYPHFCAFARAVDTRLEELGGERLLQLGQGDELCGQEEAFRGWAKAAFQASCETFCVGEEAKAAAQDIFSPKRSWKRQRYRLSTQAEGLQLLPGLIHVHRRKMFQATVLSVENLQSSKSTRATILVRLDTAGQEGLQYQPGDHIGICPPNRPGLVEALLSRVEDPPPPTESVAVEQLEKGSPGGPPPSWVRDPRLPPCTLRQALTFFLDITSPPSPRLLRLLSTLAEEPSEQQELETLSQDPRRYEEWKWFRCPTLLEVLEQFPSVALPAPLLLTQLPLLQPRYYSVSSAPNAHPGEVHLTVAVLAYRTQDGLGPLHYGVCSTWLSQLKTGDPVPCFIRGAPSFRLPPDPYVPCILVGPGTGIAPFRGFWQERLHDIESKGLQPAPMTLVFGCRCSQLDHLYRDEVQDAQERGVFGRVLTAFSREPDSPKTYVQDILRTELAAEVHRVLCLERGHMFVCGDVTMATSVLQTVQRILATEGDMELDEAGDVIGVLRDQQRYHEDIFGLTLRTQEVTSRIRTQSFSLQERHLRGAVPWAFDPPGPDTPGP

[4] = Selectivity ratio of IC50 for bovine recombinant eNOS to IC50 for mouse recombinant iNOS
Rattus norvegicus [5] = species on record: Rattus norvegicus; assay: Reduction of Ach-mediated NO-dependent precontracted Sprague-Dawley rat mesenteric vascular artery vasorelaxation measured at 0.43 uM/30 mins preincubation; type: functional, organism-based; method in brief: as §3
Rattus norvegicus [6] = species on record: Rattus norvegicus; assay: Induction of NA-induced LPS-treated Sprague-Dawley rat mesenteric vascular artery vasoconstriction effect measured at 0.43 uM/30 mins preincubation relative to basal level; type: functional, organism-based; method in brief: as §1
Rattus norvegicus [7] = species on record: Rattus norvegicus; assay: Reduction of Ach-mediated NO-dependent precontracted Sprague-Dawley rat mesenteric vascular artery vasorelaxation measured at 1 to 1.2 uM/30 mins preincubation; type: functional, organism-based; method in brief: as §3
Rattus norvegicus [8] = species on record: Rattus norvegicus; assay: Reduction of Ach-mediated NO-dependent precontracted Sprague-Dawley rat mesenteric vascular artery vasorelaxation measured up to 0.7 uM/30 mins preincubation; type: functional, organism-based; method in brief: as §3
Rattus norvegicus [9] = species on record: Rattus norvegicus; assay: Reduction of Ach-mediated NO-dependent precontracted Sprague-Dawley rat mesenteric vascular artery vasorelaxation measured at 0.85 uM/30 mins preincubation; type: functional, organism-based; method in brief: as §3
Rattus norvegicus [10] = species on record: Rattus norvegicus; assay: Induction of NA-induced LPS-treated Sprague-Dawley rat mesenteric vascular artery vasoconstriction effect measured at 100 uM/30 mins preincubation; type: functional, organism-based; method in brief: as §1
Rattus norvegicus [11] = species on record: Rattus norvegicus; assay: Induction of NA-induced LPS-treated Sprague-Dawley rat mesenteric vascular artery vasoconstriction effect measured at 0.43 uM/30 mins preincubation; type: functional, organism-based; method in brief: as §1
Rattus norvegicus [12] = species on record: Rattus norvegicus; assay: Induction of NA-induced LPS-treated Sprague-Dawley rat mesenteric vascular artery vasoconstriction effect measured at 1 uM/30 mins preincubation; type: functional, organism-based; method in brief: as §1
Rattus norvegicus [13] = species on record: Rattus norvegicus; assay: Reduction of Ach-mediated NO-dependent precontracted Sprague-Dawley rat mesenteric vascular artery vasorelaxation measured at 100 uM/30 mins preincubation; type: functional, organism-based
Method in brief: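 Isolated SD rat mesenteric arteries precontracted with 10 μM NA to about 80% of maximal vasoconstriction. Preincubation 30 min at 100 μM, then dose-response to ACh (0.01–3 μM/30 s) for NO-dependent (eNOS-mediated) vasorelaxation, compared with control curve. Mean ± SEM of duplicates, four independent experiments; two-way repeated-measures ANOVA.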

Rattus norvegicus [14] = species on record: Rattus norvegicus; assay: Induction of NA-induced LPS-treated Sprague-Dawley rat mesenteric vascular artery vasoconstriction effect measured at 100 uM/30 mins preincubation relative to basal level; type: functional, organism-based

Row | IC50 [2] [nM] | IC50 (Nitric oxide synthase 3) [µM] | Ratio IC50 [4] | Structure (SMILES) | further results
1 | 100 |  |  | CC(=N)NCc1cccc(CN)c1 [1400W] | Activity (Rattus norvegicus [1]): Active; inhibition (Rattus norvegicus [3]): inactive
2 | > 10000 |  |  | CC(=N)NCc1cccc(CNC(=O)CC(=O)O)c1 | 
3 | 100 | 30 | 300 | CC(=N)NCc1cccc(CNCc2ccccc2[N+](=O)[O-])c1 | 
4 | > 10000 |  |  | CC(=N)NCc1cccc(CNC(=O)CN)c1 | 
5 | > 10000 |  |  | CC(=N)NCc1cccc(CNC(=O)CCCN)c1 | 

Second part, the molecule before the results:

Row | Structure (SMILES) | IC50 [2] [nM] | IC50 (Nitric oxide synthase 3) [µM] | Ratio IC50 [4] | further results
6 | CC(=N)NCc1cccc(CN(Cc2ccc([N+](=O)[O-])cc2)Cc2ccc([N+](=O)[O-])cc2)c1 | 500 | 100 | 200 | 
7 | CC(=N)NCc1cccc(CNC(=O)CCN)c1 | > 10000 |  |  | 
8 | CC(=N)NCc1cccc(CNC(=O)CCC(=O)O)c1 | 428 | > 1000 | > 2300 | inhibition (Rattus norvegicus [5]): inactive; Activity (Rattus norvegicus [6]): Active; Activity (Rattus norvegicus [7]): Active; inhibition (Rattus norvegicus [8]): inactive; Activity (Rattus norvegicus [9]): Active; Activity (Rattus norvegicus [10]): Active; Activity (Rattus norvegicus [11]): Active; Activity (Rattus norvegicus [12]): Active; inhibition (Rattus norvegicus [13]): inactive
9 | CC(=N)NCc1cccc(CNC(=O)c2ccc(C(=O)O)cc2)c1 | 165 | 90.8 | 550 | 
10 | COC(=O)[C@@H](N)CCCNC(=N)N[N+](=O)[O-] |  |  |  | Activity (Rattus norvegicus [14]): Active; inhibition (Rattus norvegicus [13]): Active
